High-throughput results as filed in PubChem.
CR mimetic SO: reduction of superoxide in aged yeast, primary screen, HTS; S. cerevisiae aged cells, superoxide DHE fluorescence; active compounds read low; superoxide response (% of plate mean), % at 10 µM; 330,000 compounds, 0.18% hits; AID 2690, 2010;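 active means superoxide response under a set limit, about three screen SD below normal, cut at about 65% in these data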;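 further: yeast aged for seven days with compound at 30 °C before DHE staining; 100% = average MFI of all compound-treated wells on the plate with controls excluded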
SUMO Mot1 rescue: yeast Mot1-301 growth rescue at high temperature, primary screen, SUMOylation pathway inhibitor project, S. cerevisiae, ATP luminescence, 38.5C | S. cerevisiae Mot1-301 growth rescue; percent above DMSO median, 100 means doubled | growth rescue, % at 18.8 µM | 320,000 compounds, 1% hits | AID 2716, 2010;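 active means every valid replicate shows activation above 250% relative to neutral control wells; inactive means the rest, any valid replicate at or below 250%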;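 further: OY570 slx delta 5 strain wells were the positive control but not used for scaling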
Cneo AK release: Cryptococcus neoformans cell lysis inducers, primary screen, AK release luminescence, single concentration; AID 651654, 2012; 360,000 compounds, 0.2% hits; lysis activity, % at 15 µM; C. neoformans lysis, adenylate kinase release luminescence, 4 h; normalised: neutral wells 0, clomiphene wells 100;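 active means mean lysis activity across replicates of at least 80%, whatever share of replicates individually reach that level; inactive means mean lysis activity below 80%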
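read-out = cell lysis signal | test system = log-phase Cryptococcus neoformans yeast cells | input = cells at 5 × 10^6 per mL | medium = fresh YPD growth medium | signal = luminescent adenylate kinase detection reagent | timing = 4 h at 37 °C static, read 1 h later | dosing = single dose | controls = Clomiphene as positive lysis control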
PglD inh: C. jejuni PglD acetyltransferase inhibitors, primary screen, biochemical, DTNB colorimetric, single point | inhibition, % at 12.5 µM | purified PglD enzyme, DTNB colorimetric CoA detection | 360,000 compounds, 0.098% hits | AID 602405, 2012; in the data active means inhibition above about 16%, passing the limit was not always enough
rRNA inh HTS: reduced GFP signal of wild-type E. coli, primary screen, bacterial rRNA inhibitor project, GFP/RFP fluorescence, OD600, single point; E. coli WT GFP vs humanized-ribosome RFP mutants, 24 h; active compounds read low; DMSO median 0, no signal -100; GFP signal change (wild-type ribosome), % (test concentration not listed); 350,000 compounds, 1.6% hits; AID 720706, 2013;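 active means significant combined selectivity score with lowered wild-type GFP, culture density cut under 30%, mutant RFP and density less affected; inactive means any of these conditions unmet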
Numbers without * were called inactive; x = not tested or not shown. Compounds with a hit are over-represented: about 2.2% of the library has one in this group of screens.

SMILES	CR mimetic SO	SUMO Mot1 rescue	Cneo AK release	PglD inh	rRNA inh HTS
Cc1ccc(-c2c[n+](CC(=O)Nc3nc(-c4ccccc4)cs3)c3n2CCC3)cc1	95	-34	x	x	-47*
CCCc1cc(=O)[nH]c(SCC(=O)Nc2ccc(OC)c(S(=O)(=O)N3CCCCC3)c2)n1	85	-4	1	5	-22*
COc1ccc(NS(=O)(=O)c2cccc(Cl)c2Cl)cc1S(=O)(=O)N1CCCCC1	93	1	x	x	-35*
COc1ccc(CN(C)C[C@@H]2Oc3c(NC(=O)Nc4cccc5ccccc45)cccc3C(=O)N([C@@H](C)CO)C[C@@H]2C)cc1	x	x	114*	1	2
COc1ccc(C(=O)NC(=S)Nc2ccccc2N2CCCCC2)cc1[N+](=O)[O-]	96	-25	x	x	x
Cc1ccc(C(=O)C(OC(=O)c2cnccn2)c2ccccc2)cc1 (stereo not given)	126	1	-2	-1	10
Cc1noc(C)c1NC(=O)N(C)C[C@H]1Oc2ccc(N(C)C)cc2C(=O)N([C@H](C)CO)C[C@@H]1C	x	x	102*	3	-1
CC(C)(C)Nc1nc(N2CCCC2)nc(N2CCCC2)n1	92	227	10	4	x
C[C@@H]1CN([C@@H](C)CO)C(=O)c2cc(NC(=O)CCC(F)(F)F)ccc2O[C@@H](C)CCCCO[C@H]1CN(C)Cc1ccccc1	x	x	x	x	1
C[C@H](CO)N1C[C@H](C)[C@H](CN(C)C(=O)Nc2cccc3ccccc23)Oc2ccc(NC(=O)Nc3ccccc3)cc2C1=O	x	x	101*	-2	3
CC(=O)n1c2c(c3ccccc31)OC(N)=C(C#N)C2c1ccc(C(C)C)cc1 (stereo not given)	96	16	x	x	-15*
O=C(Cn1ccccc1=S)c1ccc(Cl)c(Cl)c1	110	35	-1	4	-34*
CN(CC(=O)NCc1ccc(F)cc1)S(=O)(=O)c1ccc(Br)s1	101	22	2	1	-22*
Cc1ccc(-c2ccc(/C=N/n3cnnc3)o2)cc1Cl	102	20	2	-1	x
COc1ccc(S(=O)(=O)Nc2ccc3c(c2)CC(=O)N([C@@H](C)CO)C[C@H](C)[C@H](CN(C)S(=O)(=O)c2ccccc2)O3)cc1	x	x	2	3	4
CC1CCN(CCCn2c(SCC(=O)Nc3ccccc3Cl)nc3ccccc3c2=O)CC1	107	-2	x	x	-33*
COCn1cnc(-c2ccccc2)c1-c1ccccc1	105	-12	-4	5	-28*
O=C(N[C@H]1CC[C@H](CC(=O)N2CCc3ccccc3C2)O[C@H]1CO)C1CCC1	x	x	1	-1	-1
CCCNC(=O)N1C[C@@H]2[C@H](c3ccccc31)[C@H](CO)N2C(=O)NC(C)C	x	x	0	4	4
COc1cc(C=C2NC(=O)NC2=O)ccc1O	x	x	8	x	8
Cc1noc(C)c1NC(=O)Nc1ccc2c(c1)C(=O)N([C@H](C)CO)C[C@H](C)[C@H](CN(C)Cc1ccc(C(F)(F)F)cc1)OCCCC[C@H](C)O2	x	x	0	5	-3
Cc1ccccc1CN1C(=O)c2ccccc2Sc2ccc(C(=O)O)cc21	98	-4	-1	18	-34*
COc1cc(-c2cc(-c3ccccc3)nc(SCC(=O)O)c2C#N)cc(OC)c1OC	95	-3	1	-1	-29*
Cc1ccccc1CN(C)CC(=O)Nc1cccc(S(=O)(=O)N(C)c2ccccc2)c1	88	-11	x	x	-21*
COc1ccc(NC(=S)Nc2ccc(Oc3ccccc3)cc2)cc1	87	277*	-1	1	x
SMILES	CR mimetic SO	SUMO Mot1 rescue	Cneo AK release	PglD inh	rRNA inh HTS
CC(=O)Nc1ccc(NC(=O)C2Cc3c(-c4ccc5c(c4)OCO5)ccnc3O2)cc1 (stereo not given)	x	x	-3	-2	0
COc1cc(C(=O)NNC(=S)NC(=O)/C=C/c2ccccc2)cc(OC)c1OC	105	5	0	4	-15*
CCc1ccc(/C=C\C(=O)N2CCCC2)cc1	82	-2	-1	-3	-19*
Cc1cc(=O)[nH]c(N/N=C/C=C/c2ccccc2)n1	109	-10	x	x	11
Cc1ccccc1S(=O)(=O)NCC[C@@H]1CC[C@@H](NC(=O)C2CCCC2)[C@H](CO)O1	x	x	2	-3	1
Cc1ccccc1CN1C(=O)c2ccccc2Sc2ccc(C(=O)NCCN3CCOCC3)cc21	86	-6	-2	5	-2
CO[C@H]1CN(C)C(=O)c2ccc(NC(=O)C3CCOCC3)cc2OC[C@H](C)N(C(=O)c2ccccc2)C[C@@H]1C	x	x	x	x	0
Cc1ccccc1S(=O)(=O)Nc1ccc2c(c1)C(=O)N(C)[C@H]1CC[C@H](CC(=O)O)O[C@@H]1CO2	x	x	x	x	3
Cc1noc(C)c1NC(=O)Nc1ccc2c(c1)C(=O)N([C@@H](C)CO)C[C@H](C)[C@H](CN(C)Cc1ccncc1)OCCCC[C@H](C)O2	x	x	1	-3	1
Cc1c(C(=O)NNc2c(Cl)cccc2Cl)n(C)oc1=O	99	2	x	x	-22*
O=C(/C=C/c1ccccc1Cl)N(Cc1ccccc1)C1CCS(=O)(=O)C1 (stereo not given)	108	26	x	x	x
O=C(N/N=C/c1ccc[nH]1)c1cc(-c2cccs2)nc2ccccc12	100	259	2	-5	-24*
CN(CC(=O)Nc1ccccc1Cl)C(=O)c1cccc(S(=O)(=O)N2CCN(c3ccc(F)cc3)CC2)c1	101	11	-1	-1	-25*
COc1cccc(C#Cc2cnc3c(c2)C(=O)N([C@H](C)CO)C[C@@H](C)[C@@H](CN(C)C(=O)C2CCOCC2)O3)c1	x	x	81*	-2	7
Cc1noc(C)c1NC(=O)Nc1ccc2c(c1)C(=O)N([C@H](C)CO)C[C@H](C)[C@H](CN(C)Cc1ccc(Cl)c(Cl)c1)OCCCC[C@@H](C)O2	x	x	0	-2	0
CCN1CCCC1CN(Cc1cc2ccc(C)cc2[nH]c1=O)C(=S)Nc1ccccc1OC (stereo not given)	100	81	5	-3	x
CCC(=O)N1[C@H](C(=O)Nc2ccccc2)[C@@H](CO)[C@@H]2Cn3c(ccc(-c4ccncc4)c3=O)[C@@H]21	x	x	99*	3	2
COc1ccccc1NC(=O)Nc1nc2ccc(S(N)(=O)=O)cc2s1	105	6	-5	-2	-16*
Cc1ccc(Cc2c(-c3ccc(Br)cc3)nc3ccc(Cl)cn23)cc1	x	x	-1	4	-27*
CN(C)CCCNC(=O)C[C@H]1CC[C@H](NC(=O)c2ccccc2F)[C@H](CO)O1	x	x	-5	1	4
Cc1noc(C)c1NC(=O)N(C)C[C@@H]1OCCCC[C@H](C)Oc2ccc(NS(C)(=O)=O)cc2C(=O)N([C@@H](C)CO)C[C@H]1C	x	x	-1	0	1
COc1cc(NC(=O)[C@H]2CCCN2S(=O)(=O)c2cccc3cccnc23)cc(OC)c1OC	97	-1	1	-4	7
